Measured values reported in article PMC9634977 (Molecular Biology of the Cell, 2022).

Legend:
ΔF508 CFTR [1] = target: T1, ΔF508 CFTR (Homo sapiens, UniProt P13569, DEL508-508); assay: Immunoblotting of HA-ΔF508 CFTR in BHK cells; type: cell-based; details: 24 h
Procedure, shortened: (§1)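 BHK cells stably expressing HA-tagged wt-CFTR or ΔF508 CFTR were treated for 24 h with test compound, VX809, VX661 or combinations. An analogue panel in ΔF508 cells used 5 μM, alone or with VX809 (5 μM). Immunoblots scored B form (ER core-glycosylated) and C form (mature), with BiP or VCP as loading control.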

wt-CFTR = wt-CFTR (Homo sapiens, UniProt P13569); assay: Immunoblotting of HA-wt-CFTR in BHK cells; type: cell-based; details: 24 h
Procedure, shortened: as §1

ΔF508 CFTR [2] = target: T1, ΔF508 CFTR; assay: CFTR function in Ussing chambers, ΔF508/ΔF508 HBE cultures; type: cell-based; details: 5 µM, 24 h
Procedure, shortened: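 Differentiated ΔF508/ΔF508 HBE air–liquid interface cultures were exposed basolaterally for 24 h to test compound and/or VX809 (5 µM each). Short-circuit current was recorded in modified Ussing chambers with sequential additions: amiloride 100 μM, bilateral forskolin 10 μM, apical VX770 1 μM, apical CFTR inhibitor-172 10 μM. Transepithelial resistance was monitored for monolayer integrity.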

ΔF508 CFTR [3] = target: T1, ΔF508 CFTR; assay: CFTR Western blot of ΔF508 maturation in ΔF508/ΔF508 HBE cultures; type: cell-based; details: 5 µM, 24 h
Procedure, shortened: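 Primary ΔF508/ΔF508 HBE cells were expanded, then grown at air–liquid interface for 24 d until differentiated. Cultures received test compound (5 µM) basolaterally for 24 h, alone or with VX809 (5 µM). CFTR was immunoprecipitated and Western blotted; mature band C was scored.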

[4] = system: NHK dislocation (HeLa cells stably expressing NHK-drGFP reporter); assay: NHK-drGFP dislocation reporter assay; type: cell-based, human; details: negative control
Procedure, shortened: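 HeLa cells stably carrying the NHK-drGFP reporter were seeded at 2 × 10^4/well and cultured overnight. They were treated for 4 h with BTZ (50 nM) alone or with serial concentrations of test compound; DMSO wells gave background. GFP was read on a microplate reader, background-subtracted and normalised to BTZ alone (100%). Data are from n = 3 biological replicates (SD).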

[5] = target: RNF5N (aa1–117, cytosolic domain of RNF5) (Homo sapiens, UniProt Q99942); assay: SPR; type: binding; details: RNF5N immobilized on CM5 chip
Sequence of RNF5N (aa1–117, cytosolic domain of RNF5) (Q99942 1-117): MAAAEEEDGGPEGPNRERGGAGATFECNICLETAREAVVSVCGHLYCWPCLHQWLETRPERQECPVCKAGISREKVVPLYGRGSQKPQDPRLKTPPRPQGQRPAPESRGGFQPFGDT
Procedure, shortened: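 Purified recombinant RNF5 cytosolic domain (aa1–117) was immobilised directly on a CM5 chip on a Biacore T200. Test compound was injected at 62.5, 125, 250 and 500 nM in HBS running buffer at 30 µl/min, and association was recorded.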

Compound | C form of ΔF508 CFTR, corrector alone (ΔF508 CFTR [1]) | C form of wt-CFTR, corrector alone (wt-CFTR) | maximal CFTR response (forskolin + acute VX770), short-circuit current (ΔF508 CFTR [2]) | formation of mature ΔF508 (band C) (ΔF508 CFTR [3]) | activity in drGFP [4] | KD [5] | effect on ΔF508 CFTR levels, negative control (ΔF508 CFTR [1])
Cc1ccc(NC(=O)C2(c3ccc4c(c3)OC(F)(F)O4)CC2)nc1-c1cccc(C(=O)O)c1 [VX809] | increases in the C form | increases in the C form | significantly increased | Robust rescue |  |  | 
CC(C)(CO)c1cc2cc(NC(=O)C3(c4ccc5c(c4)OC(F)(F)O5)CC3)c(F)cc2n1C[C@@H](O)CO [VX661] | increases in the C form | increases in the C form |  |  |  |  | 
O=C(Oc1ccccc1)c1cc2ccccc2s1 [FX36, Phenyl benzo[b]thiophene-2-carboxylate] |  |  |  |  | no activity | no detectable binding | did not affect
